The values below come from ChEMBL document CHEMBL3580571, “Bis-arylidene oxindole-betulinic Acid conjugate: a fluorescent cancer cell detector with potent anticancer activity” (ACS Med Chem Lett, 2015).

In general, IC50 refers to the concentration at which inhibition is half-maximal.

Series [1] is described as follows: Cellular uptake in human PANC1 cells at 2 uM after 4 hrs by fluorescence microscopic analysis. The following applies: panc-1, 4 h. The series is classed as ADME, cell-based. The essentials: (§1)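 Live cells were examined by fluorescence microscopy for uptake of the intrinsically fluorescent molecules, with untreated cells as control. Uptake was also quantified as % uptake per microgram of cellular protein. Fluorescence values were normalized to the absorption values of each molecule because their absorptivities differ.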

For the next series, the system named is MCF7. Kind of series: Cytotoxicity against human MCF7 cells assessed as cell killing effect after 72 hrs by MTT assay. Format: functional, cell-based. The following applies: MCF7, 72 h. The essentials: (§2)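 Cells were treated continuously for 72 h. Cytotoxicity is reported as IC50 in μM.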
A further series has as its system OVCAR-3. Kind of series: Cytotoxicity against human OVCAR3 cells assessed as cell killing effect after 72 hrs by MTT assay. The series is classed as functional, cell-based. As to conditions: OVCAR-3, 72 h. Summed up: as §2
In series [2] the test system is B16-F10. Kind of series: Induction of apoptosis in mouse B16F10 cells assessed as necrotic cells at 2 uM after 45 hrs by annexinV-FITC/propidium iodide staining-based flow cytometric analysis (reference value: 9%). The series is classed as functional. Summed up: (§3)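 Treated B16F10 cells were double-stained with annexin V and propidium iodide and analysed by flow cytometry, with untreated cells as control. Quadrants: Q1 PI-only (necrotic); Q2 double-positive (post-apoptotic); Q4 annexin-only (apoptotic); Q3 double-negative (healthy).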

Series [3] is described as follows: Cellular uptake in mouse NIH/3T3 cells at 2 uM after 4 hrs by fluorescence microscopic analysis. The following applies: nih3t3, 4 h. The series is classed as ADME, cell-based. Summed up: as §1
For series [4], the system named is B16-F10. Kind of series: Induction of apoptosis in mouse B16F10 cells assessed as late apoptotic cells at 2 uM after 45 hrs by annexinV-FITC/propidium iodide staining-based flow cytometric analysis (reference value: 0.8%). The series is classed as functional. The essentials:
as §3
(In general: Flow cytometry measures light scatter and fluorescence of single cells or particles in a stream.)

The nature of series [5]: Cellular uptake in mouse B16F10 cells at 2 uM after 4 hrs by fluorescence microscopic analysis. Format: ADME, cell-based. The following applies: b16-f10, 4 h. Summed up:
as §1

Series [6] relates to B16-F10. Kind of series: Induction of apoptosis in mouse B16F10 cells assessed as early apoptotic cells at 2 uM after 45 hrs by annexinV-FITC/propidium iodide staining-based flow cytometric analysis (reference value: 0.1%). The series is classed as functional. The essentials: as §3
Series [7] can be described thus: Induction of reactive oxygen species generation in mouse NIH/3T3 cells at 2 uM after 36 hrs by DCFDA dye-based fluorescence microscopic analysis. The series is classed as cell-based. The following applies: nih3t3, 36 h. Summed up: (§4)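 Treated cells were imaged for ROS by fluorescence microscopy at 20× magnification, with untreated cells as control.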
A short description of series [8]: Cytotoxicity against mouse NIH/3T3 cells assessed as cell killing effect after 72 hrs by MTT assay. The series is classed as cell-based. The following applies: NIH3T3, 72 h. Summed up: as §2
In general terms: Formazan colour is commonly taken as a measure of viable cells.

For another series, the system named is CHO. Kind of series: Cytotoxicity against CHO cells assessed as cell killing effect after 72 hrs by MTT assay. Format: cell-based. The following applies: Cricetulus griseus. The essentials: as §2
The next series has as its system MDA-MB-231. Kind of series: Cytotoxicity against human MDA-MB-231 cells assessed as cell killing effect after 72 hrs by MTT assay. As to conditions: MDA-MB-231, 72 h. Format: functional, cell-based. Summed up:
as §2

Series [9] can be described thus: Cytotoxicity against mouse B16F10 cells assessed as cell killing effect after 72 hrs by MTT assay. The series is classed as functional, cell-based. The following applies: B16-F10, 72 h. The essentials:
as §2

A short description of series [10]: Cytotoxicity against human PANC1 cells assessed as cell killing effect after 72 hrs by MTT assay. The series is classed as functional, cell-based. The following applies: PANC-1, 72 h. Summed up:
as §2

Series [11] deals with B16-F10. Kind of series: Induction of apoptosis in mouse B16F10 cells assessed as viable cells at 2 uM after 45 hrs by annexinV-FITC/propidium iodide staining-based flow cytometric analysis (reference value: 90.1%). Format: functional. The following applies: B16-F10, 45 h, read-out: Activity. The essentials: as §3
The test system of a further series is A549. Kind of series: Cytotoxicity against human A549 cells assessed as cell killing effect after 72 hrs by MTT assay. Format: functional, cell-based. The following applies: A549, 72 h. The essentials: as §2
For series [12], the system named is B16-F10. Kind of series: Induction of reactive oxygen species generation in mouse B16F10 cells at 2 uM after 36 hrs by DCFDA dye-based fluorescence microscopic analysis. The series is classed as functional, cell-based. Summed up:
as §4

Each structure is given as a SMILES string. The source made the active and inactive calls. The rule behind the calls is not given here.

Consider `COc1ccc(CN2C(=O)C(=C(c3ccc(O)cc3)c3ccc(O)cc3)c3ccccc32)cc1`, for which the Drug uptake entry in series [1], in series [3] and in [5] was “Active” throughout. Further, the IC50 (in the series on MCF7; in the series on OVCAR-3; in series [8]; in the series with CHO; in the series on MDA-MB-231; in [9]) was more than 20 µM in each case. Also, the half-inhibitory concentration (IC50) in series [10] was more than 20 µM. The Activity with B16-F10 [2] was 5.1%; with B16-F10 [4], 1.7%; with B16-F10 [6], 0.2%; in [7], “Non-toxic”. Also, the viability at 2 µM in the series on B16-F10 [11] was determined as 93%.

Turning to `C=C(C)[C@@H]1CC[C@]2(C(=O)O)CC[C@]3(C)[C@H](CC[C@@H]4[C@@]5(C)CC[C@H](O)C(C)(C)[C@@H]5CC[C@]43C)[C@@H]12` [BETULINIC ACID], the IC50 in the series on MCF7 was 10.5 µM; with OVCAR-3, 8.37 µM; in the series with A549, more than 20 µM; in [8], more than 20 µM; in the series on CHO it was more than 20 µM; in the series with MDA-MB-231, more than 20 µM. In addition, the IC50 in series [9] was more than 20 µM; in [10] it was 10.2 µM. For the same compound, the Activity in the series with B16-F10 [2] is listed as 0%; in the series with B16-F10 [4] it was 0.9%; in the series on B16-F10 [6], 0.3%; in series [7], “Non-toxic”. Besides, the outcome with B16-F10 [12] was Active. The viability at 2 µM with B16-F10 [11] came out at 98.8%.

Turning to `COc1ccc(CN2C(=O)/C(=C(/c3ccc(O)cc3)c3ccc(OCCCN)cc3)c3ccccc32)cc1`, the results for the Drug uptake result in series [1], in [3] and in series [5] were “Active”, “Not Active” and “Active”, respectively. Further, the IC50 in the series on A549 is 1.36 µM; with MDA-MB-231, more than 20 µM; in [9], more than 20 µM; in series [10], more than 20 µM. The Activity in the series on B16-F10 [2] is 8.4%; in the series with B16-F10 [4] it was 0.9%; in the series with B16-F10 [6] it was 0%; in [7], “Non-toxic”. For the same compound, in the series with B16-F10 [11], the viability at 2 µM is 90.7%.

Take `COc1cccc2c1C(=O)c1c(O)c3c(c(O)c1C2=O)C[C@@](O)(C(=O)CO)C[C@@H]3O[C@H]1C[C@H](N)[C@H](O)[C@H](C)O1` [DOXORUBICIN]: the Drug uptake result in [1], in series [3] and in series [5] was “Active” each time. Also, the Activity with B16-F10 [2] is on record as 34.1%; in the series on B16-F10 [4], 21.4%; in the series with B16-F10 [6], 1.1%; in series [7] it was “Toxic”. In the series on B16-F10 [12], the outcome was Active. Besides, the figures for the IC50 in [8], in [9] and in series [10] were 7.21 µM, 0.663 µM and 1.03 µM, respectively. Moreover, the viability at 2 µM with B16-F10 [11] was found to be 43.4%.

Take `C=C(C)[C@@H]1CC[C@]2(C(=O)NCCCOc3ccc(/C(=C4\C(=O)N(Cc5ccc(OC)cc5)c5ccccc54)c4ccc(O)cc4)cc3)CC[C@]3(C)[C@H](CC[C@@H]4[C@@]5(C)CC[C@H](O)C(C)(C)[C@@H]5CC[C@]43C)[C@@H]12`: the Drug uptake entry in series [1] is “Active”; in series [3], “Not Active”; in [5], “Active”. The half-inhibitory concentration (IC50) in the series with MCF7 is 7.4 µM; in the series with OVCAR-3, 6.05 µM; with A549, 2.56 µM; in series [8], more than 20 µM; in the series with CHO it was more than 20 µM; in the series on MDA-MB-231, 1.26 µM. The figures for the IC50 in series [9] and in [10] were 2.3 µM and 2.63 µM, respectively. Also, the Activity was 5% in the series on B16-F10 [2], 54.6% in the series with B16-F10 [4], 3.8% in the series with B16-F10 [6] and “Non-toxic” in [7]. The result in the series on B16-F10 [12] was Active. In the series on B16-F10 [11], the viability at 2 µM was found to be 36.6%.

On to `C=C(C)[C@@H]1CC[C@]2(C(=O)NCCCNC(=S)Nc3ccc4c(c3)C(=O)OC43c4ccc(O)cc4Oc4cc(O)ccc43)CC[C@]3(C)[C@H](CC[C@@H]4[C@@]5(C)CC[C@H](O)C(C)(C)[C@@H]5CC[C@]43C)[C@@H]12`, for which the Drug uptake result in series [1] is “Active”; in [3], “Not Active”; in [5], “Active”. Further, the IC50 is more than 20 µM in [8], 20 µM in series [9] and 9.78 µM in series [10].
